# In the library only some 2.3% were active in any assay of this set; here they are far more common.
# TRPC4 act – TRPC4 (mouse) channel activation. B-score at 10 µM. HEK293 TRPC4beta/mu-opioid, Fluo4 calcium fluorescence; stronger effect = higher value. 0.49% of 310,000 active. Q9QUQ5;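 active = B-score above 5 SD of library B-scores, and initial fluorescence ratio not above library mean plus 5 SD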;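 note: positive B-score marks a calcium rise read as TRPC4 activation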
# Target sequence (Q9QUQ5 whole entry, looked up): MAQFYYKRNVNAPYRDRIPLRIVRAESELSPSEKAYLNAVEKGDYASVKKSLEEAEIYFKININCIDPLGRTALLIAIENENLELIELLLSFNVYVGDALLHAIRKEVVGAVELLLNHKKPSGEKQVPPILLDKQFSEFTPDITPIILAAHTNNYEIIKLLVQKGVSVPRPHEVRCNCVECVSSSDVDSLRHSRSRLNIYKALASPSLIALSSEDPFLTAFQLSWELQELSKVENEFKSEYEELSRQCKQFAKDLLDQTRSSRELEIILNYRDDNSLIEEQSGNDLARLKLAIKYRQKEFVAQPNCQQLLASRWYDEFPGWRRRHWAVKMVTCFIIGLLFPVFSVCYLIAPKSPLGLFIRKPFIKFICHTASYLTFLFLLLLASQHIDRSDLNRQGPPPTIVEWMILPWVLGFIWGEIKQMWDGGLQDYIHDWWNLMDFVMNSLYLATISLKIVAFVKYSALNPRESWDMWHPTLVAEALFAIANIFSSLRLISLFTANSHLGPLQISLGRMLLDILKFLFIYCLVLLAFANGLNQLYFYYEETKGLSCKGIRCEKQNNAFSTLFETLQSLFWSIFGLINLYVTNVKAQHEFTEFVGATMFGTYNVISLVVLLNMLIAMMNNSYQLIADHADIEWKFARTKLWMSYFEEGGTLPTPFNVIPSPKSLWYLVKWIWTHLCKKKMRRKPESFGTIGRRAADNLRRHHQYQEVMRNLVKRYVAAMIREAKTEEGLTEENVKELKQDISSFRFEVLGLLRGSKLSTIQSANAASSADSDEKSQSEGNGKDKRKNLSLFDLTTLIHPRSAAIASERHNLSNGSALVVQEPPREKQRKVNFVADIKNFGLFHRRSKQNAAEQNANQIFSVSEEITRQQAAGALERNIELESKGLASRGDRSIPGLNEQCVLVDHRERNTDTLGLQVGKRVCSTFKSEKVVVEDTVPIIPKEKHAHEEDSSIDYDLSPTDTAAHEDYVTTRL
#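 Incubation: 45 min room-temperature Fluo4 loading, 110 s read / System: HEK293 cells stably co-expressing mouse TRPC4beta and mu-opioid receptor / Signal: Fluo4 fluorescence, kinetic / Control set: buffer (low) and maximal DAMGO (high) / Measure: integrated baseline-normalised fluorescence ratio, converted to per-well B score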
# TRPC6 act – activates the mouse TRPC6 cation channel. Q61143. HEK293-TRPC6 membrane potential dye fluorescence; stronger effect = higher value. B-score at 10 µM. 0.13% of 310,000 active;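 active = B-score of the integrated fluorescence ratio above library mean plus 3 SD, and starting fluorescence ratio within library mean plus 5 SD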;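 note: higher score means more depolarization so channel activation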
# TRPC4 block – blocks the mouse TRPC4 cation channel. HEK293 TRPC4beta/mu-opioid, DAMGO-evoked Fluo4 calcium flux; stronger effect = lower value. B-score at 10 µM. Q9QUQ5. 0.39% of 300,000 active;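 active = B-score over 3 SD under the library average, no early fluorescence shift, positive overall ratio signal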
#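 Assay system: TRPC4beta/mu-opioid receptor HEK293 cell line; compound dosing: single concentration per test compound; detection: Fluo4 Ca2+ flux fluorescence; evaluation: per-well B score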
# TRPC4 PAM – allosterically enhances the mouse TRPC4 cation channel | HEK293 TRPC4beta/mu-opioid, DAMGO EC20, Fluo-4 Ca2+ flux; stronger effect = higher value | B-score at 10 µM | 0.42% of 310,000 active | AID 2227;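 active = B-score of calcium response area above 5 SD of library B-scores, with initial fluorescence ratio within 5 SD of library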;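 note: B-score of integrated fluorescence ratio over time as area under calcium response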
# TRPC6 inhibitor – mouse TRPC6 channel inhibition. AID 2553. HEK293-TRPC6, membrane potential dye, ACh-evoked depolarization; stronger effect = lower value. Q61143. B-score at 10 µM. 1.1% of 310,000 active;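 active = B-score under library mean minus 3 SD, initial fluorescence not abnormally high, positive integrated signal ratio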;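 note: B-score derived from integrated fluorescence ratio over the kinetic read; more negative B-score means stronger inhibition of depolarization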
# The depositor's hits bear a star; i = inactive.
SMILES,TRPC4 act,TRPC6 act,TRPC4 block,TRPC4 PAM,TRPC6 inhibitor
CC(Oc1ccc(Br)cc1Br)C(=O)Nc1cccnc1Cl (stereo not drawn),i,i,i,i,i
CCCn1c2ccc(F)cc2c2nnc(NN)nc21,i,i,i,11*,i
OC(CNCCc1ccccc1)COc1ccc(OCC(O)CNCCc2ccccc2)cc1 (stereo not drawn),i,i,i,22*,i
Cc1cccc(-n2ccnc2CN2CCC(CO)(Cc3ccccc3)CC2)c1,i,i,-7*,i,i
CN(CCOc1ccc(Cl)cc1)CC(O)c1ccccc1 (stereo not drawn),126*,i,i,i,i
CC1(C)CC2CC(C)(CN2C(=O)COC(=O)c2n[nH]c(=O)c3ccccc23)C1 (stereo not drawn),i,i,i,11*,i
COC(=O)C1C(c2ccccc2)C(C(=O)N2CCN(C)CC2)C1c1ccccc1 (stereo not drawn),64*,i,i,i,i
CC1(c2ccccc2)CC(C)(C)N(C(=O)C2CCCO2)c2ccccc21 (stereo not drawn),i,i,-7*,i,i
CCCN(CCC)CCCOC(=O)c1ccc(Cl)cc1Cl,i,i,i,i,i
O=[N+]([O-])c1cc(S(=O)(=O)Nc2ccccc2)ccc1N1CCN(c2ccc(O)cc2)CC1,i,i,i,i,i
Cc1ccc(NC(=S)N(CCCN(C)C)Cc2cc3cc4c(cc3[nH]c2=O)OCO4)c(C)c1,i,i,-6*,i,i
NS(=O)(=O)c1ccc(NCc2ccccc2OCc2ccc(F)cc2)cc1,i,i,i,i,i
Cc1ccc(C(C(=O)NCc2ccc(F)cc2)N(Cc2ccco2)C(=O)c2snc(C(N)=O)c2N)o1 (stereo not drawn),i,i,i,i,i
CC(C)(CSc1ccccn1)NS(=O)(=O)c1ccc(Cl)cc1,i,i,i,10*,i
c1csc(CNc2nc(-c3cccs3)nc3ccccc23)c1,i,i,-6*,i,i
CCN(CCCNC(=O)CCCOc1cc(=O)n(C)c2ccccc12)Cc1ccccc1,i,i,i,21*,i
CC(=O)Cn1ncc(N2CCOCC2)cc1=O,i,i,-8*,i,i
Cc1cc(OCC(=O)Nc2cc(C(C)(C)C)on2)ccc1[N+](=O)[O-],i,i,i,i,i
CN1C=CC=C/C1=C1\SC(=S)N(c2ccccc2)C1=O,i,i,i,i,i
COc1ccc(S(=O)(=O)Nc2ccccc2C(=O)NCc2ccco2)cc1,i,i,i,i,i
COc1ccc(C(=O)NNC(=S)Nc2ccccc2)cc1,i,i,i,i,i
CCC(CC)NCC(O)COc1ccc(Br)cc1 (stereo not drawn),i,i,i,i,i
CCN(CC)c1ccc2c(Cl)c(Br)c(=O)oc2c1,i,i,-6*,i,i
N=c1c2c3c(sc2ncn1CCCO)CCCC3,i,i,i,i,i
OCCCCNCc1cc(Br)ccc1OCc1ccccc1F,i,i,-7*,i,i
SMILES,TRPC4 act,TRPC6 act,TRPC4 block,TRPC4 PAM,TRPC6 inhibitor
O=C(CSc1nnc(NC(=O)C2CC(=O)N(c3ccc(F)cc3)C2)s1)NCC1CCCO1 (stereo not drawn),i,i,i,i,i
O=C1CC(c2cccc([N+](=O)[O-])c2)c2ccc3ccccc3c2N1 (stereo not drawn),i,i,i,11*,i
O=C(c1sccc1Cl)N1CCN(Cc2ccc3c(c2)OCO3)CC1,i,i,i,i,i
Cc1cc2ccccn2c1C(=O)c1cc([N+](=O)[O-])cc([N+](=O)[O-])c1,i,i,i,12*,i
CCOC(=O)C1(Cc2cccc(F)c2)CCN(Cc2cn(CC)nc2C)CC1,78*,i,i,i,i
CCn1c(N2CCN(C(=O)Nc3ccc(F)cc3)CC2)nc2ccccc21,118*,i,i,i,i
CC(C)Cc1cc(CN2CCC(CO)(Cc3ccccc3)CC2)[nH]n1,i,i,i,i,i
COc1cccc(CN(C)C(=O)c2cccc(OCc3ccccc3)c2)c1,i,i,i,i,i
C/C(=N/NC(=O)c1cc2ccccc2cc1O)C1C(=O)c2ccccc2C1=O,i,i,i,i,i
C=CCOc1cccc(C(=O)N(C)C2CCCN(Cc3ccccc3F)C2)c1 (stereo not drawn),i,i,i,i,i
O=C(O)c1ccccc1N/C=C\[N+](=O)[O-],i,i,i,i,i
COc1cc(Nc2c3c(nc4ccccc24)CCC3)cc(OC)c1OC,i,i,i,i,i
CC1(C)CC(NC(=O)c2cc(COc3cccc(C(F)(F)F)c3)on2)CCO1 (stereo not drawn),i,i,-6*,i,i
CN1CCN(c2ccc(CNS(=O)(=O)c3ccccc3)cc2)CC1,i,i,i,i,i
CN1CCN(S(=O)(=O)c2ccc(Br)c3ccccc23)CC1,i,i,i,49*,i
CCc1ccc(C(C(=O)NC(C)(C)CC)N(Cc2ccco2)C(=O)Cn2nnc3ccccc32)cc1 (stereo not drawn),i,i,i,i,i
CN(C)C(CNC(=O)CCc1c[nH]c2ccccc12)c1ccccc1 (stereo not drawn),138*,i,i,i,i
CC(C)(C)Nc1nc(N2CCCC2)nc(N2CCCC2)n1,i,i,i,i,i
c1ccc(C2Nc3cccc4cccc(c34)N2)cc1,i,i,i,i,i
CC1CC(C)CN(S(=O)(=O)CC23CCC(CC2=O)C3(C)C)C1 (stereo not drawn),i,i,i,i,i
Cc1ccc(-n2cccn2)c(CN2CCC(CO)(CCc3ccccc3)CC2)c1,56*,i,i,i,i
Cc1ccc(C)c(OCC(O)CN2CCN(CCN3C(=O)c4cccc5cccc(c45)C3=O)CC2)c1 (stereo not drawn),i,i,i,i,-5.1*
CC(C)CCN1CCN(Cc2ccsc2)CC1CCO (stereo not drawn),i,i,-8*,i,i
Cc1onc(-c2c(F)cccc2Cl)c1C(=O)N1CCN(c2ncc(Br)cn2)CC1,86*,i,i,i,i
CCCCN(C)CCNC(=O)C1CCN(S(=O)(=O)c2cccc3nsnc23)CC1,i,i,i,11*,i
Cc1cccc(C)c1OCC(=O)NNC(=O)CCNC(=O)c1ccco1,i,i,i,i,i
CCOC(=O)C1(Cc2cccc(OC)c2)CCN(Cc2ccc(OC)c(O)c2)CC1,i,i,-8*,i,i
CCn1c(N2CCN(S(=O)(=O)CC)CC2)nc2ccccc21,126*,i,i,i,i

# Compound activity deposited in PubChem by Johns Hopkins Ion Channel Center.
